The test system of one assay is B16-F10. Briefly: Cytotoxicity against mouse B16F10 cells after 72 hrs by MTT assay. It counts as functional, cell-based. As to conditions: B16-F10, 72 h. (In general: Tetrazolium dyes change colour on reduction, which living cells bring about.)
The subject of another assay is PC-3. The assay is described as follows: Cytotoxicity against human PC3 cells after 72 hrs by MTT assay. It counts as functional, cell-based. The note with it: PC-3, 72 h.
The subject of the next assay is MCF7. Briefly: Cytotoxicity against human MCF7 cells after 72 hrs by MTT assay. As to conditions: MCF7, 72 h. It counts as functional, cell-based.
The nature of assay [1]: Cytotoxicity against p53-mutant human U373 cells after 72 hrs by MTT assay. The format is functional, cell-based, U-373MG ATCC. As to conditions: U373 MG.
Assay [2] can be described thus: Cytotoxicity against human Hs683 cells after 72 hrs by MTT assay. The note with it: Hs 683, 72 h. It counts as functional, cell-based.
In another assay the test system is LoVo. The assay is described as follows: Cytotoxicity against human LoVo cells after 72 hrs by MTT assay. The format is functional, cell-based.
Assay [3] in a line: Cytotoxicity against human OE21 cells after 72 hrs by MTT assay. The format is functional, cell-based. The note with it: OE21, 72 h.
For a further assay, the system named is A549. Briefly: Cytotoxicity against human A549 cells after 72 hrs by MTT assay. It counts as functional, cell-based. The note with it: A549, 72 h.
The next assay concerns HCT-116. Briefly: Cell cycle arrest in p53 double-mutant human HCT116 cells assessed as mitotic index after 24 hrs by flow cytometric analysis. The format is functional. The arrangement: concentration or dose not given beside the values. The gist of the method:
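HCT116 p53-/- cells pretreated with etoposide for 1 h, then released into drug-free medium with or without inhibitor for 23 h; nocodazole added to trap cells exiting G2/M. Mitotic cells scored by phospho-histone H3 labeling and DNA content (propidium iodide) by flow cytometry.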

With `COc1ccc2[nH]c(-c3ccc[nH]3)c(C3CC(=O)NC3=O)c2c1` (configuration not stated), the 50% inhibitory concentration (IC50) – broadly, the point on the concentration scale where inhibition reaches its midpoint – in the assay with B16-F10 came out at 0.6 µM; in the assay on PC-3, 6 µM; in the assay with MCF7, 19 µM; in [1] it was 15 µM; in assay [2] it was 6 µM; with LoVo it was 4 µM. Besides, the concentration for half-maximal inhibition (IC50) is 53 µM in assay [3] and 4 µM with A549.
On to `O=C1NC(=O)C(c2c(-n3cccn3)[nH]c3ccccc23)=C1Br`, for which the IC50 in the assay on B16-F10 was 13 µM; with PC-3, 27 µM; with MCF7 it was 27 µM; in assay [1] it was 27 µM; in assay [2], 29 µM; in the assay on LoVo it was 24 µM. The IC50 stood at 27 µM in assay [3] and 25 µM in the assay with A549.
For the compound `Cc1ccc2[nH]c(-c3ccc[nH]3)cc2c1`, the Activity in the assay on HCT-116 was found to be 5%.
On to `c1ccc2[nH]c(-n3cccn3)cc2c1`, for which the IC50 was greater than 100 µM in the assay with B16-F10; greater than 100 µM in the assay with PC-3; greater than 100 µM in the assay on MCF7; greater than 100 µM in assay [1]; greater than 100 µM in [2]; 86 µM in the assay with LoVo. Moreover, the half-maximal inhibitory concentration (IC50) (in assay [3]; in the assay with A549) was greater than 100 µM each time.
Consider `COc1ccc2[nH]c3c(c4c(n5cccc35)C(=O)N(C)C4=O)c2c1`, for which the IC50 in the assay on B16-F10 worked out at 27 µM; in the assay on PC-3, 64 µM; in the assay with MCF7, 36 µM; in [1], 28 µM; in assay [2], 72 µM; in the assay with LoVo it was 40 µM. The IC50 was greater than 100 µM in [3] and 36 µM in the assay on A549.
With `Cc1ccc2[nH]c(-n3cccn3)cc2c1`, the half-inhibitory concentration (IC50) is greater than 100 µM with B16-F10; greater than 100 µM in the assay on PC-3; greater than 100 µM in the assay on MCF7; greater than 100 µM in [1]; greater than 100 µM in assay [2]; 87 µM with LoVo. For the same compound, the 50% inhibitory concentration (IC50) (in assay [3]; in the assay on A549) was greater than 100 µM throughout.
Turning to `O=C1NC(=O)c2c1c1c3ccccc3[nH]c1n1cncc21` [ISOGRANULATIMIDE], the half-maximal inhibitory concentration (IC50) in the assay on B16-F10 is 35 µM; in the assay with PC-3 it was 91 µM; with MCF7, 99 µM; in assay [1], greater than 100 µM; in assay [2], greater than 100 µM; in the assay with LoVo, 62 µM. Half-maximal inhibition with A549 (IC50) was put at 79 µM. Moreover, the Activity with HCT-116 came to 17.2%.
Regarding `Cc1ccc2[nH]c(-c3ccc[nH]3)c(C3CC(=O)NC3=O)c2c1` (configuration not stated), the IC50 was determined as 0.5 µM in the assay with B16-F10; 11 µM with PC-3; 29 µM in the assay with MCF7; 5 µM in assay [1]; 8 µM in [2]; 4 µM in the assay with LoVo. The IC50 in assay [3] is greater than 100 µM; in the assay with A549, 20 µM.
For `O=C1NC(=O)c2c1c1[nH]cnc1c1[nH]c3ccccc3c21` [GRANULATIMIDE], the IC50 was 5 µM in the assay with B16-F10; 11 µM in the assay on PC-3; 46 µM in the assay with MCF7; 6 µM in [1]; 23 µM in [2]; 3 µM in the assay with LoVo. The midpoint of inhibition with A549, the IC50, lay at 18 µM. Besides, the Activity in the assay with HCT-116 is 19.4%.
In the case of `COc1ccc2[nH]c3c4cn[nH]c4c4c(c3c2c1)C(=O)NC4=O`, the IC50 was 37 µM with B16-F10; greater than 100 µM with PC-3; 51 µM in assay [1]; 45 µM in assay [2]; 42 µM in the assay with LoVo; greater than 100 µM in the assay on A549.
With `COc1ccc2[nH]c(-n3cccn3)cc2c1`, the half-maximal inhibitory concentration (IC50) was greater than 100 µM in the assay with B16-F10; greater than 100 µM with PC-3; greater than 100 µM with MCF7; greater than 100 µM in assay [1]; 69 µM in assay [2]; 70 µM in the assay with LoVo. In addition, the IC50 (in [3]; with A549) was greater than 100 µM in each case.
On to `COc1ccc2[nH]c(-n3cccn3)c(C3=C(Br)C(=O)NC3=O)c2c1`, for which the concentration for half-maximal inhibition (IC50) in the assay on B16-F10 was 8 µM; in the assay with PC-3, 26 µM; in the assay on MCF7, 11 µM; in assay [1], 27 µM; in assay [2], 30 µM; in the assay on LoVo, 26 µM. For the same compound, the IC50 turned out to be 30 µM in assay [3] and 29 µM in the assay with A549.

The values above are taken from ChEMBL document CHEMBL2040806, “Synthesis and biological evaluation of analogs of the marine alkaloids granulatimide and isogranulatimide” (Eur J Med Chem, 2012).
